Shown are actives, neighbours in structure and some others; about 2.6% of the full set was active somewhere.
RAD52 inh: blocks human RAD52 DNA annealing; recombinant RAD52 DNA annealing, FRET fluorescence; inhibition, % at 18.7 µM; hit rate 0.46% among 360,000; AID 651710;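 active = every replicate showing at least 50% inhibition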
INS-1E GSIS act: primary screen for activators of insulin secretion dependent on glucose, INS-1E cells, GLuc reporter luminescence; INS-1E GLuc reporter insulin secretion, 2-3 h; activation, % at 16.6 µM; hit rate 0.61% among 370,000;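 active = lowest replicate activation of at least 40%, so every replicate reaches that level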;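 note: 0% = median of neutral control wells and 100% = median of IBMX positive control wells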
rRNA inh HTS: inhibitors of bacterial rRNA selective over humanized ribosomes. E. coli WT GFP vs humanized-ribosome RFP mutants, fluorescence, 24 h; active compounds read low; DMSO median 0, no signal -100. GFP signal change (wild-type ribosome), % (test concentration not listed). hit rate 1.6% among 350,000. AID 720706;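 active = significant combined selectivity score with lowered wild-type GFP, culture density cut under 30%, mutant RFP and density less affected; inactive = any of these conditions unmet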
E-selectin induc: E-selectin induction on HUVECs; P16581; HUVEC E-selectin immunofluorescence imaging; normalized: neutral wells 0, TNF-alpha wells 100; activation, % at 7.58 µM; hit rate 0.37% among 260,000;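 active = mean E-selectin-positive cell signal at least 10% of the positive control, reached in at least 60% of replicates, without over 20% cell loss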
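material = human umbilical vein endothelial cells (HUVEC), E-selectin induction | quantity = 3,000 cells/well | medium = EGM-2 growth medium on 0.1% gelatin-coated wells | technique = immunofluorescence imaging | read-out basis = % PE-positive cells | control set = TNF-alpha positive control, DMSO neutral control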
MLL AF4-AF9 inh: blocks AF4 peptide binding to human AF9; AlphaScreen, biotin-AF4 peptide binding to FLAG-AF9; hit rate 0.47% among 350,000; inhibition, % at 10 µM; AID 651704;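 active = every replicate reaching a set inhibition limit, whatever the replicate mean, cut at about 25% in these data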;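 note: 0% = plate neutral control median and 100% = total signal loss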
Target sequence (P42568 whole entry, looked up): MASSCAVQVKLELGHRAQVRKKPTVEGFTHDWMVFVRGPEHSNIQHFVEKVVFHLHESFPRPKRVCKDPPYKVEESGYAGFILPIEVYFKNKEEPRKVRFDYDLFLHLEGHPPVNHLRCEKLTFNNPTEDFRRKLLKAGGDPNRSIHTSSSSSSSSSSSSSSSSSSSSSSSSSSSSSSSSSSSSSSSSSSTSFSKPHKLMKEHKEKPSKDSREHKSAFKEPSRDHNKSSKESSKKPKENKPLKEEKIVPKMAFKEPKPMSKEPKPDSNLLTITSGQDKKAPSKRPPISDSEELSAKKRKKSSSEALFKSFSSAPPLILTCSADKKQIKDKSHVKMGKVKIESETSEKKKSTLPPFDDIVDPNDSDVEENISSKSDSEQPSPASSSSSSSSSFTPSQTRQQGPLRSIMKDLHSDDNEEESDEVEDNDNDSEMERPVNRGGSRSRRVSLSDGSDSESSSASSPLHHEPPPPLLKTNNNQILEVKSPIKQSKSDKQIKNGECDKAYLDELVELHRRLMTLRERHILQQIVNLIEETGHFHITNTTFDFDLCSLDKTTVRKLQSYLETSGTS
RAD54 branch: RAD54 (human) branch migration inhibition. inhibition, % at 10.4 µM. hit rate 0.14% among 360,000. Q92698. RAD54 Holliday junction branch migration, FAM/BHQ fluorescence. AID 602329;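 active = mean normalized replicate activity at least 40 and at least half of replicates scoring 40 or more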;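 note: 0% = median of neutral control wells and 100% = median of positive control wells; inhibitors cause a drop in the FAM fluorescence signal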
* marks the source's active call; other numbers are inactive results.

What do the screens show for `O=C(c1ccccc1)c1cccc(C(=O)c2ccccc2)c1`?
RAD54 branch: -3.7

What do the screens show for `CCOC(=O)/C(=N\Nc1ccccc1)P(=O)(c1ccccc1)c1ccccc1`?
RAD52 inh: -6.8; INS-1E GSIS act: -29.4; rRNA inh HTS: -36.8*; E-selectin induc: -0.1; MLL AF4-AF9 inh: 8.0; RAD54 branch: 8.2

What do the screens show for `C[C@@H]1CN([C@H](C)CO)C(=O)c2cccc(NS(C)(=O)=O)c2O[C@@H]1CN(C)Cc1ccc(Oc2ccccc2)cc1`?
RAD52 inh: 0.1; INS-1E GSIS act: 10.6; rRNA inh HTS: -1.5; E-selectin induc: 40.9*; MLL AF4-AF9 inh: 0.5; RAD54 branch: -3.0

How did CN(C)CCCCCCNC(=O)[C@@H]1C[C@@H]2C(=O)N3CCC[C@H]3C(=O)N2[C@@H]1c1ccc(O)cc1 do in these assays?
RAD52 inh: 13.8; MLL AF4-AF9 inh: 28.7*; RAD54 branch: 8.8

Results for CO/N=C/C(=N\Nc1ccc(OC)cc1)C(=O)c1ccc(OC)cc1 ?
RAD54 branch: 2.2

What do the screens show for `COc1ccc(/C=N/NC(=S)NCCc2ccccc2)cc1`?
RAD52 inh: -9.6; INS-1E GSIS act: 6.0; rRNA inh HTS: -22.1*; E-selectin induc: 0.1; MLL AF4-AF9 inh: 0.1; RAD54 branch: 7.2

Results for COc1ccccc1CNC(=O)C[C@@H]1C=C[C@@H](NC(=O)CN(C)C)[C@@H](CO)O1 ?
RAD52 inh: 7.7; INS-1E GSIS act: -2.8; rRNA inh HTS: 0.4; E-selectin induc: 0.6; MLL AF4-AF9 inh: 2.3; RAD54 branch: 5.7

What do the screens show for `O=C(Nc1ccc2c(c1)OCO2)N[C@H]1CC[C@@H](CC(=O)N2CCN(c3ccccc3)CC2)O[C@H]1CO`?
RAD52 inh: -14.6; INS-1E GSIS act: -7.9; rRNA inh HTS: -4.2; E-selectin induc: 0.3; MLL AF4-AF9 inh: 2.1; RAD54 branch: 4.9

What do the screens show for `O=C(CCc1ccccc1)c1nnc(-c2ccccc2)o1`?
RAD52 inh: -11.8; INS-1E GSIS act: -4.2; rRNA inh HTS: -23.1*; E-selectin induc: 0.5; MLL AF4-AF9 inh: -0.3

How did CCC(=O)N1CCC2(CC1)CN(C(=O)c1ccccn1)[C@@H](CO)c1c2c2ccc(OC)cc2n1C do in these assays?
INS-1E GSIS act: 8.6; rRNA inh HTS: 2.5

Results for C[C@@H]1CN([C@@H](C)CO)C(=O)c2cc(C3=CCCCC3)cnc2O[C@@H]1CN(C)C(=O)NC1CCCC1 ?
RAD52 inh: 15.4; INS-1E GSIS act: -10.2; rRNA inh HTS: 6.1; E-selectin induc: 0.4; MLL AF4-AF9 inh: -0.4; RAD54 branch: 2.7

Results for CC(C)CC#Cc1ccc([C@H]2[C@H]3CN(C(=O)c4ccc5c(c4)OCO5)CCCCN3[C@H]2CO)cc1 ?
RAD52 inh: -27.5; INS-1E GSIS act: -26.3; rRNA inh HTS: -2.1; E-selectin induc: -0.5; MLL AF4-AF9 inh: 5.4; RAD54 branch: 0.1

What do the screens show for `C[n+]1c(-c2ccccc2)cc2c(=Cc3ccccc3)c3ccccc3n21`?
RAD52 inh: -1.7; INS-1E GSIS act: 33.4; rRNA inh HTS: -43.4; E-selectin induc: 220.4*; MLL AF4-AF9 inh: 28.5*

Results for C=CCNC(=O)COc1coc(CN2CCN(C(=O)c3ccco3)CC2)cc1=O ?
RAD52 inh: -13.4; INS-1E GSIS act: 49.2*; rRNA inh HTS: 8.8; E-selectin induc: -0.2; MLL AF4-AF9 inh: 0.0; RAD54 branch: -7.3

What do the screens show for `CC(=O)N1[C@@H]2c3ccc(/C=C/c4ccccc4)c(=O)n3C[C@@H]2[C@@H](CO)[C@@H]1C(=O)Nc1nccs1`?
RAD52 inh: -2.0; INS-1E GSIS act: -3.1; rRNA inh HTS: -2.3; E-selectin induc: 0.1; MLL AF4-AF9 inh: -7.3; RAD54 branch: 0.4

Results for C=CCSc1nc2c(c(=O)[nH]c(=O)n2C)n1C(C)C ?
RAD54 branch: -4.0

How did COC(=O)N/N=C/c1cc(Cl)c(OCc2ccccc2F)c(OC)c1 do in these assays?
RAD52 inh: -13.4; INS-1E GSIS act: 3.9; rRNA inh HTS: -15.6*; MLL AF4-AF9 inh: -0.2; RAD54 branch: -0.5

Results for COc1ccc(NC(=O)N(C)C[C@H]2Oc3ccc(NC(=O)CCCCCC(=O)Nc4ccccc4N)cc3CC(=O)N([C@@H](C)CO)C[C@H]2C)cc1 ?
RAD52 inh: -3.0; INS-1E GSIS act: 20.9; rRNA inh HTS: 0.4; E-selectin induc: 31.9*; MLL AF4-AF9 inh: -0.7; RAD54 branch: -2.5

What do the screens show for `NC(=O)c1ccc2c(=O)n3c(-c4cc(Cl)c(N)c(Cl)c4)csc3nc2c1`?
RAD52 inh: 9.1; rRNA inh HTS: 16.0; E-selectin induc: 0.4; MLL AF4-AF9 inh: -4.9; RAD54 branch: -5.2

How did CO[C@H]1C=CO[C@@]2(C)Oc3c(C)c(O)c4c(O)c(c(C=NN5CCN(C)CC5)c(O)c4c3C2=O)NC(=O)C(C)=CC=C[C@H](C)[C@H](O)[C@@H](C)[C@@H](O)[C@@H](C)[C@H](OC(C)=O)[C@@H]1C do in these assays?
RAD52 inh: -29.0; rRNA inh HTS: -11.6; E-selectin induc: 1.2; MLL AF4-AF9 inh: 7.4; RAD54 branch: 3.5

What do the screens show for `CCC(=O)N(C)C[C@@H]1Oc2cc(-c3ccccc3F)ccc2S(=O)(=O)N([C@@H](C)CO)C[C@@H]1C`?
RAD52 inh: -1.0; INS-1E GSIS act: 13.7; rRNA inh HTS: -2.6; E-selectin induc: -0.2; MLL AF4-AF9 inh: -0.8; RAD54 branch: -1.4

Results for OC[C@@H]1CN(Cc2ccc3c(c2)OCO3)C[C@H](n2cnc3c(N4CCOCC4)ncnc32)O1 ?
RAD52 inh: -11.0; INS-1E GSIS act: 16.0; rRNA inh HTS: -1.4; E-selectin induc: 0.8; MLL AF4-AF9 inh: 1.0; RAD54 branch: -2.5

What do the screens show for `OC[C@@H]1CN(CCN2CCOCC2)C[C@H](n2cnc3c(NCc4ccc(F)cc4)ncnc32)O1`?
RAD52 inh: -5.0; INS-1E GSIS act: 16.0; rRNA inh HTS: 15.4; E-selectin induc: 0.0; MLL AF4-AF9 inh: -2.1; RAD54 branch: 0.2

Results for COc1ccc(-c2nn(-c3ccccc3)cc2/C=N/O)cc1 ?
RAD52 inh: -8.3; INS-1E GSIS act: -1.4; rRNA inh HTS: -38.3*; E-selectin induc: 0.2; MLL AF4-AF9 inh: 2.6; RAD54 branch: 4.1

How did C=CCn1cnc2scc(-c3ccc(OC)cc3)c2c1=O do in these assays?
RAD52 inh: -38.6; INS-1E GSIS act: 61.4*; rRNA inh HTS: -5.8; MLL AF4-AF9 inh: 2.1; RAD54 branch: 1.1
